Laboratory results published in ChEMBL document CHEMBL1128252, “Synthesis and anti-HIV-1 activity of 4,5,6,7-tetrahydro-5-methylimidazo [4,5,1-jk][1,4]benzodiazepin-2(1H)-one (TIBO) derivatives. 3” (J Med Chem, 1995).

How the values were obtained:
[1] = tested on: Human immunodeficiency virus 1; experiment: (§1) Effective concentration required to achieve 50% protection of MT-4 cells against the cytopathic effect of HIV-1.; assay type: functional, organism-based; conditions: Human immunodeficiency virus 1, MT4
Method in brief: (§2)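 MT-4 cells infected with HIV-1 and incubated with a range of compound concentrations. Viable cells were counted 5 days post-infection by MTT staining. IC50 is the concentration protecting 50% of cells from virus-induced cytopathic effect. Values are means over n assays, where n varies per compound.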

[2] = tested on: Human immunodeficiency virus 1; experiment: as §1; assay type: functional, organism-based, MT4; method in brief: as §2
MT4 [3] = experiment: Effective concentration of compound required to achieve 50% protection of MT-4 cells against the cytopathic effect of HIV-1 number of experiments = 53; assay type: functional, cell-based; conditions: Homo sapiens; method in brief: as §2
MT4 [4] = experiment: Effective concentration of compound required to achieve 50% protection of MT-4 cells against the cytopathic effect of HIV-1 number of experiments = 4; assay type: functional, cell-based; conditions: Homo sapiens; method in brief: as §2
MT4 [5] = experiment: Effective concentration of compound required to achieve 50% protection of MT-4 cells against the cytopathic effect of HIV-1 number of experiments = 8; assay type: functional, cell-based; conditions: Homo sapiens; method in brief: as §2
MT4 [6] = experiment: Effective concentration of compound required to achieve 50% protection of MT-4 cells against the cytopathic effect of HIV-1 number of experiments = 24; assay type: functional, cell-based; conditions: Homo sapiens; method in brief: as §2
MT4 [7] = experiment: Effective concentration of compound required to achieve 50% protection of MT-4 cells against the cytopathic effect of HIV-1 number of experiments = 20; assay type: functional, cell-based; conditions: Homo sapiens; method in brief: as §2
MT4 [8] = experiment: Effective concentration of compound required to achieve 50% protection of MT-4 cells against the cytopathic effect of HIV-1 number of experiments = 6; assay type: functional, cell-based; conditions: Homo sapiens; method in brief: as §2
[9] = Human immunodeficiency virus 1, MT4

Row | SMILES | IC50 [1] [µM] | also measured
1 | CC(C)=CCN1Cc2cc(Cl)cc3[nH]c(=O)n(c23)C[C@H]1C | – | IC50 [2, 9]: 0.18 µM
2 | CC(C)=CCN1Cc2cc(Cl)cc3nc(S)n(c23)C[C@H]1C | – | IC50 (MT4 [3]): 0.043 µM
3 | C=C(C)CN1Cc2cccc3nc(O)n(c23)CC1CCC (stereo not drawn) | – | IC50 [2, 9]: > 10 µM
4 | Oc1nc2cccc3c2n1CC1CCCN1C3 (stereo not drawn) | > 250 | –
5 | C=C(C)CN1Cc2cccc3[nH]c(=O)n(c23)C(C(C)C)C1 (stereo not drawn) | – | IC50 [2, 9]: 12.6 µM
6 | Sc1nc2cc(Cl)cc3c2n1CCN1CCCC31 (stereo not drawn) | > 2 | –
7 | CC(C)=CCN1CCn2c(=O)[nH]c3cc(Cl)cc(c32)C1C (stereo not drawn) | 0.16 | –
8 | CC1NCCn2c(O)nc3cccc1c32 (stereo not drawn) | > 250 | –
9 | CC(C)=CCN1CC(C)n2c(S)nc3cccc(c32)C1C (stereo in doubt; 1bg) | – | IC50 ([2]; mt4): 25.8 µM
10 | CC(C)=CCN1CCn2c(=O)[nH]c3ccc(Cl)c(c32)C1C (stereo not drawn) | – | IC50 [2, 9]: 0.145 µM
11 | CC(C)=CCN1CCn2c(S)nc3cc(Cl)c4c(c32)C1CC4 (stereo not drawn) | > 2 | –
12 | CC(C)[C@H]1Cn2c(O)nc3cccc(c32)CN1 | – | IC50 [2, 9]: > 250 µM
13 | CCCN1C(=O)c2cccc3nc(O)n(c23)CC1C (stereo not drawn) | – | IC50 (MT4 [4]): > 250 µM
14 | CC(C)C1CNCc2cccc3nc(O)n1c23 (stereo not drawn) | – | IC50 [2, 9]: > 250 µM
15 | O=C1Nc2ccccc2-n2c(S)nc3cccc1c32 | > 250 | –
16 | Oc1nc2cccc3c2n1CC1CCCCN1C3 (stereo not drawn) | – | IC50 (MT4 [5]): > 250 µM
17 | CC(C)=CCN1CCn2c(S)nc3cccc(c32)C1c1ccccc1 (stereo not drawn) | > 2 | –
18 | Oc1nc2cccc3c2n1CC(c1ccccc1)NC3 (stereo not drawn) | > 250 | –
19 | CC(C)=CCN1CCn2c(=O)[nH]c3cccc(c32)C1C (stereo not drawn) | – | IC50 [2, 9]: 12.1 µM
20 | CCCC1CN(CCC)Cc2cccc3[nH]c(=O)n1c23 (stereo not drawn) | – | IC50 [2, 9]: > 180 µM
21 | S=c1[nH]c2cccc3c2n1-c1ccccc1N(CC1CC1)C3 | – | IC50 [2, 9]: > 10 µM

Row | SMILES | IC50 [1] [µM] | also measured
22 | CC(C)[C@H]1Cn2c(O)nc3cc(Cl)cc(c32)CN1 | > 10 | –
23 | CC(C)=CCN1CC(C)n2c(S)nc3cccc(c32)C1C (stereo in doubt; 1bh) | – | IC50 ([2]; mt4): > 10 µM
24 | CC(C)=CCN1Cc2cc(Cl)cc3nc(S)n(c23)C[C@H]1C(C)C | > 10 | –
25 | O=C1CCC2c3cc(Cl)cc4nc(S)n(c34)CCN12 (stereo not drawn) | – | IC50 [2, 9]: > 250 µM
26 | C=C(C)CN1Cc2cccc3nc(O)n(c23)CC1c1ccccc1 (stereo not drawn) | > 10 | –
27 | CC(C)=CCN1Cc2cccc3nc(O)n(c23)C[C@H]1C | – | IC50 (MT4 [5]): 3.32 µM
28 | CC(C)=CCN1CCn2c(=S)[nH]c3ccc(Cl)c(c32)C1C (stereo not drawn) | – | IC50 [2, 9]: 0.012 µM
29 | CC(C)=CCN1CCn2c(=S)[nH]c3ccc(Cl)c(c32)C1 | – | IC50 [2, 9]: 0.046 µM
30 | C=C(C)CN1Cc2cccc3[nH]c(=O)n(c23)C(CCC)C1 (stereo not drawn) | – | IC50 [2, 9]: 48.1 µM
31 | C=C(C)CN1Cc2cccc3[nH]c(=O)n(c23)CC1CC (stereo not drawn) | – | IC50 (MT4 [4]): > 50 µM
32 | CC(C)=CCN1[C@@H](C)Cn2c(S)nc3cc(Cl)cc(c32)[C@@H]1C | > 10 | –
33 | C=C(C)CN1Cc2cc(Cl)cc3[nH]c(=S)n(c23)[C@@H](C)C1 | 0.67 | –
34 | C=C(C)CN1Cc2cccc3[nH]c(=O)n(c23)CC1C (stereo not drawn) | – | IC50 (MT4 [6]): 34.7 µM
35 | CC(C)=CCN1[C@H](C)Cn2c(=O)[nH]c3cc(Cl)cc(c32)[C@H]1C | 0.23 | –
36 | CCCN1Cc2cccc3nc(O)n(c23)CC1=O | – | IC50 [2, 9]: > 250 µM
37 | CCCC1Cn2c(O)nc3cccc(c32)CN1 (stereo not drawn) | – | IC50 [2, 9]: > 250 µM
38 | CC(C)=CCN1Cc2c(Cl)ccc3nc(S)n(c23)C[C@H]1C | – | IC50 (MT4 [7]): 0.005 µM
39 | C[C@@H]1CN(CC2CC2)Cc2cc(Cl)cc3[nH]c(=S)n1c23 | – | IC50 (MT4 [8]): 2.18 µM
40 | CCCC1CNCc2cccc3nc(O)n1c23 (stereo not drawn) | – | IC50 [2, 9]: > 250 µM
41 | C[C@@H]1Cn2c(O)nc3cc(Cl)cc(c32)CN1 | – | IC50 [2, 9]: > 250 µM

Continued, in another order:

Row | IC50 [1] [µM] | SMILES | also measured
42 | > 10 | CC(C)=CCN1Cc2cccc3nc(S)n(c23)C[C@@H]1C(C)C | –
43 | 14.3 | CC(C)=CCN1Cc2cccc3[nH]c(=S)n(c23)C(C)C1C (stereo not drawn) | IC50 [2, 9]: 2.22 µM
44 | 0.16 | CC(C)=CCN1CCn2c(=S)[nH]c3cc(Cl)cc(c32)C1 | –
45 | 56.7 | CC(C)=CCN1Cc2cccc3nc(O)n(c23)C(C)C1C (stereo not drawn) | –
46 | > 2 | CC(C)=CCN1CCn2c(O)nc3cc(Cl)cc(c32)C1CC(C)C (stereo not drawn) | –
47 | > 83 | CCCN1CCn2c(=O)[nH]c3cccc(c32)C1C (stereo not drawn) | –
48 | > 250 | CCCN1Cc2cccc3nc(O)n(c23)C(c2ccccc2)C1 (stereo not drawn) | –
49 | 73.3 | CCCN1Cc2cccc3[nH]c(=O)n(c23)C(C(C)C)C1 (stereo not drawn) | –
50 | 2.43 | CCCN1CCn2c(=S)[nH]c3cccc(c32)C1C (stereo not drawn) | –
51 | > 10 | C=C1CC2Cn3c(S)nc4cc(Cl)cc(c43)CN2C1 (stereo not drawn) | –
52 | > 2 | CC(C)=CCN1CCn2c(S)nc3cc(Cl)cc(c32)C1CC(C)C (stereo not drawn) | –
53 | 3.76 | C/C=C1/CC2Cn3c(S)nc4cc(Cl)cc(c43)CN2C1 (stereo not drawn) | –
54 | > 10 | CC(C)=CCN1Cc2cccc3nc(O)n(c23)C[C@@H]1C(C)C | –
55 | 32.1 | C=C(C)CN1Cc2cccc3[nH]c(=O)n(c23)C(C)C1 (stereo not drawn) | –
56 | > 5 | CC(C)=CCN1[C@@H](C)Cn2c(=O)[nH]c3cc(Cl)cc(c32)[C@@H]1C | –
57 | > 250 | C=C(C)CN1Cc2cccc3nc(O)n(c23)C(c2ccccc2)C1 (stereo not drawn) | –
58 | > 250 | CC(C)C1Cn2c(O)nc3cccc(c32)CN1 (stereo not drawn) | –
59 | 0.06 | C[C@@H]1Cn2c(S)nc3cccc(c32)CN1CC1CC1 | –

Row | IC50 [1] [µM] | SMILES | also measured
60 | > 10 | CC(C)=CCN1Cc2cc(Cl)cc3nc(O)n(c23)C[C@@H]1C(C)C | –
61 | 0.023 | CC(C)=CCN1CCn2c(=S)[nH]c3cc(Cl)cc(c32)C1C (stereo not drawn) | –
62 | 13.4 | CC1C(C)n2c(S)nc3cccc(c32)CN1CC1CC1 (stereo not drawn) | –
63 | 0.026 | C=C(C)CN1Cc2cccc3nc(S)n(c23)C[C@H]1C | –
64 | 0.034 | C[C@@H]1Cn2c(S)nc3cc(Cl)cc(c32)CN1CC1CC1 | –
65 | > 250 | CC1(C)Cn2c(O)nc3cccc(c32)CN1 | –
66 | 1.15 | CC(C)=CCN1C(C)Cn2c(=S)[nH]c3cccc(c32)C1C (stereo not drawn) | IC50 (MT4 [5]): 0.042 µM
67 | > 250 | CCC1Cn2c(O)nc3cccc(c32)CN1 (stereo not drawn) | –
68 | > 250 | CC1CNCc2cccc3nc(O)n1c23 (stereo not drawn) | –
69 | > 50 | CCCN1Cc2cc(Cl)cc3[nH]c(=S)n(c23)C(=O)C1C (stereo not drawn) | –
70 | > 2 | S=c1[nH]c2cc(Cl)cc3c2n1CCN1CCCCC31 (stereo not drawn) | –
71 | 0.078 | CC(C)=CCN1CCn2c(=S)[nH]c3cccc(c32)C1C (stereo not drawn) | –
72 | 0.48 | CC(C)=CCN1[C@H](C)Cn2c(=S)[nH]c3cc(Cl)cc(c32)[C@H]1C | –
73 | > 250 | CC1Cn2c(O)nc3cccc(c32)CN1 (stereo not drawn) | –
74 | > 10 | C=C(C)CN1Cc2cccc3nc(O)n(c23)C[C@@H]1C(C)C | –
75 | 23.1 | C=C(C)CN1Cc2cccc3[nH]c(=O)n(c23)CC1(C)C | –
76 | > 250 | Oc1nc2cccc3c2n1C(c1ccccc1)CNC3 (stereo not drawn) | –
